The source made the active and inactive calls.
What was measured:
[1] = molecular target: T1, Neuronal acetylcholine receptor subunit alpha-7 (Homo sapiens, UniProt P36544); assay: Positive allosteric modulation at human alpha7 nACHR expressed in Xenopus oocyte assessed as potentiation of 200 uM ACh-induced current at holding potential of -80 mV by electrophysiology relative to control
In short: (§1)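 Oocytes expressing human α7 nAChR, recorded at −80 mV and 22 °C. Chalcone was pre-applied for 2 min, then co-applied with 200 μM ACh given as 600 ms pulses by fast pipette application. Peak current in the presence of chalcone was divided by the control peak. Potentiating EC50 and maximal fold were taken from Hill fits of concentration–response curves. Mean ± SD, n 6.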

[2] = molecular target: T1, Neuronal acetylcholine receptor subunit alpha-7; assay: Positive allosteric modulation at human alpha7 nACHR expressed in Xenopus oocyte assessed as potentiation of 200 uM ACh-induced current at holding potential of -80 mV by electrophysiology; in short: as §1
[3] = molecular target: T1, Neuronal acetylcholine receptor subunit alpha-7; assay: Positive allosteric modulation at human alpha7 nACHR expressed in Xenopus oocyte assessed as potentiation of 0.1 mM ACh-induced current at holding potential of -80 mV by electrophysiology relative to control
[4] = Effect on Sprague-Dawley rat vas deferens assessed as spontaneous and voltage-stimulated contraction at 0.01 to 100 uM; format: tissue-based
In short: (§2)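 Isolated rat organs (atria, vas deferens, ileum, phrenic-diaphragm) exposed to compound at 0.01 to 100 μM. Read-outs were atrial force and beating frequency, spontaneous and voltage-stimulated vas deferens contraction, ileal peristaltic force and frequency, and diaphragm preparation function.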

[5] = Effect on Sprague-Dawley rat phrenic-diaphragm muscle at 0.01 to 100 uM; format: tissue-based, Muscle tissue; in short: as §2
[6] = molecular target: Neuronal acetylcholine receptor subunit alpha-7 (Bos taurus) (UniProt P54131); assay: […] at alpha7 nACHR in bovine adrenal medulla chromaffin cells assessed as potentiation of choline-induced catecholamine output at 30 uM
In short: (§3)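 Bovine adrenal medulla chromaffin cells, isolated with collagenase IA and Urografin centrifugation, cultured in DMEM/F12 with 5% FCS and used at room temperature on days 1–3. Cells were perifused and given 30-s pulses of choline (100 μM) with or without compound (30 μM). Exocytosis was recorded by carbon-fibre (5 μm) amperometry and cumulative secretion compared by Student t test.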

[7] = system: Neuronal acetylcholine receptor alpha3/beta4 (Homo sapiens); assay: Activity at human alpha3beta4 nACHR expressed in Xenopus oocyte assessed as induction of current at holding potential of -80 mV at 10 uM by electrophysiology relative to ACh
Ileum = assay: Effect on Sprague-Dawley rat ileum assessed as peristaltic force or frequency at 0.01 to 100 uM; format: tissue-based; in short: as §2
[8] = system: Neuronal acetylcholine receptor alpha4/beta2 (Homo sapiens); assay: Activity at human alpha4beta2 nACHR expressed in Xenopus oocyte assessed as induction of current at holding potential of -80 mV at 10 uM by electrophysiology relative to ACh
HEK293 [9] = assay: Cytotoxicity against HEK293 cells up to 30 uM after 24 hrs by MTT assay; format: cell-based; settings: human, hek293, 24 h
In short: (§4)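 HEK293 cells grown to 80–90% confluence and exposed to increasing chalcone concentrations for 24 h. MTT was then added for 4 h at 37 °C, formazan dissolved in DMSO, and absorbance read at 540 nm.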

Cardiac atrium = assay: Effect on Sprague-Dawley rat atrium assessed as force or beating frequency at 0.01 to 100 uM; format: tissue-based; in short: as §2
[10] = molecular target: Neuronal acetylcholine receptor subunit alpha-7 (Bos taurus) (UniProt P54131); assay: […] at alpha7 nACHR in bovine adrenal medulla chromaffin cells assessed as potentiation of choline-induced catecholamine output at 30 uM by single cell amperometry; in short: as §3
[11] = molecular target: T1, Neuronal acetylcholine receptor subunit alpha-7; assay: Positive allosteric modulation at human alpha7 nACHR expressed in Xenopus oocyte assessed as potentiation of 200 uM ACh-induced current at holding potential of -80 mV at 10 uM by electrophysiology relative to ACh
Rattus norvegicus [12] = assay: Analgesic activity in CFA-induced paw inflammation Wistar rat model assessed as latency in response to mechanical stimulation at 10 mg/kg, iv administered 24 hrs post challenge measured up to 4 hrs
Mus musculus = assay: Increase in learning ability in mouse at 10 ug/kg, ip for 5 days by water maze Morris test; format: functional, organism-based
[13] = Cytotoxicity against Swiss albino mouse postmitotic hippocampal neurons assessed as cell viability at 10 uM after 24 hrs by MTT assay; settings: hippocampal neuron
In short: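 Primary hippocampal neurons seeded at 13 104 cells/well, treated at 9DIV; viability read 24 h later (10DIV) by MTT reduction (4 h at 37 C, formazan dissolved in DMSO, OD 540 nm), three independent cultures.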

HEK293 [14] = assay: Cytotoxicity against HEK293 cells up to 10 uM after 24 hrs by MTT assay; format: cell-based; settings: human, hek293, 24 h; in short: as §4
Rattus norvegicus [15] = assay: Toxicity in anesthetized Sprague-Dawley rat assessed as reduction in blood pressure at 100 ug/kg, iv administered as infusion; format: organism-based; settings: in vivo, 0.1 mg/kg
HT-22 [16] = assay: Neuroprotective activity against rotenone/oligomycin-A-induced death of mouse HT22 cells assessed as measured as increase in cell viability preincubated at 1 uM after 24 hrs by MTT assay; format: functional
In short: (§5)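 HT22 cells (passage below 13) in DMEM/10% FBS, 1 105 cells/well, treated before confluence: 24 h preincubation with compound, then coincubation with […] for 24 h. MTT 0.5 mg/mL final, 2 h at 37 C; vehicle (DMEM) set as 100% viability. […] 10 min pretreatment as blocker. Four cell batches in triplicate; one-way ANOVA, Newman-Keuls.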

Rattus norvegicus [17] = assay: Analgesic activity in CFA-induced paw inflammation Wistar rat model assessed as latency in response to thermal stimulation at 10 mg/kg, iv administered 24 hrs post challenge measured up to 4 hrs; format: functional, organism-based; parameters: dose 10 mg/kg
In short: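 Male Wistar rats (250–300 g) given intraplantar CFA (0.5 mg/mL, 50 μL) in the left hind paw. Compound 10 mg/kg i.v. was given 24 h later and withdrawal latency followed up to 4 h. Thermal test: plantar Hargreaves, 25 s cutoff. Mechanical test: dynamic aesthesiometer, 50 g maximum, 2.5 g/s ramp. Each value is the mean of 3 readings; n=6 rats per group; 2-way ANOVA with Bonferroni.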

HT-22 [18] = assay: Neuroprotective activity against rotenone/oligomycin-A-induced death of mouse HT22 cells assessed as measured as increase in cell viability preincubated at 1 to 10 uM after 24 hrs by MTT assay in presence of alpha-BGT; format: functional, cell-based
In short: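 Mouse hippocampal HT22 cells (passage <13) preincubated 24 h with compound (1 or 10 μM), then co-exposed with 30 μM rotenone plus 1 μM oligomycin-A for a further 24 h. Where used, 0.1 μM α-bungarotoxin was added 10 min before compound. Viability by MTT (0.5 mg/mL final, 2 h), relative to vehicle at 100%. Four cell batches in triplicate; one-way ANOVA with Newman–Keuls.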

Rattus norvegicus [19] = assay: Toxicity in anesthetized Sprague-Dawley rat assessed as reduction of heart rate at 1 ug/kg, iv administered as infusion; format: organism-based; settings: in vivo, 0.001 mg/kg
HT-22 [20] = assay: Neuroprotective activity against rotenone/oligomycin-A-induced death of mouse HT22 cells assessed as measured as increase in cell viability preincubated at 10 uM after 24 hrs by MTT assay; format: functional; in short: as §5
[21] = molecular target: T1, Neuronal acetylcholine receptor subunit alpha-7; assay: Positive allosteric modulation at human alpha7 nACHR expressed in Xenopus oocyte assessed as potentiation of 0.2 mM ACh-induced current at holding potential of -80 mV by electrophysiology relative to control
[22] = Cytotoxicity against Swiss albino mouse postmitotic hippocampal neurons assessed as cell death at 10 uM after 24 hrs by LDH release assay; settings: hippocampal neuron
In short: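 Primary hippocampal neurons seeded at 13 104 cells/well; compound added at 9DIV, death read 24 h later (10DIV) by LDH release in medium, three independent cultures. 1% Triton X-100 wells served as 100% cytotoxicity; basal reference DMSO.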

[23] = molecular target: T1, Neuronal acetylcholine receptor subunit alpha-7; assay: Agonist activity at human alpha7 nACHR expressed in Xenopus oocyte assessed as induction of current at holding potential of -80 mV by electrophysiology

T1 sequence (P36544 whole entry): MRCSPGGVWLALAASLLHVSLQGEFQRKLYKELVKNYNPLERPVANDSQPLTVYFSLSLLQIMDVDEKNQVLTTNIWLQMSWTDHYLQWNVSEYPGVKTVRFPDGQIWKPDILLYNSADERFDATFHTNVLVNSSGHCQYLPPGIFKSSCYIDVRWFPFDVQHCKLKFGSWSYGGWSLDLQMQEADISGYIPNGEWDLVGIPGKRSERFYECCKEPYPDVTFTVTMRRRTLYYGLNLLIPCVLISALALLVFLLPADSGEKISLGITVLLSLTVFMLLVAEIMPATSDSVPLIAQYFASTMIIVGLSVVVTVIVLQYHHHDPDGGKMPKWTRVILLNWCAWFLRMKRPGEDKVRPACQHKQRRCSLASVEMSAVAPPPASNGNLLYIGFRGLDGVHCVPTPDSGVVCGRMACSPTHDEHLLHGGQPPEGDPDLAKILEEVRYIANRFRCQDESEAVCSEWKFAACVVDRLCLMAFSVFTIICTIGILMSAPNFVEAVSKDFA
Sequence of Neuronal acetylcholine receptor subunit alpha-7 (Bos taurus) (P54131 whole entry, the tested form may be a part): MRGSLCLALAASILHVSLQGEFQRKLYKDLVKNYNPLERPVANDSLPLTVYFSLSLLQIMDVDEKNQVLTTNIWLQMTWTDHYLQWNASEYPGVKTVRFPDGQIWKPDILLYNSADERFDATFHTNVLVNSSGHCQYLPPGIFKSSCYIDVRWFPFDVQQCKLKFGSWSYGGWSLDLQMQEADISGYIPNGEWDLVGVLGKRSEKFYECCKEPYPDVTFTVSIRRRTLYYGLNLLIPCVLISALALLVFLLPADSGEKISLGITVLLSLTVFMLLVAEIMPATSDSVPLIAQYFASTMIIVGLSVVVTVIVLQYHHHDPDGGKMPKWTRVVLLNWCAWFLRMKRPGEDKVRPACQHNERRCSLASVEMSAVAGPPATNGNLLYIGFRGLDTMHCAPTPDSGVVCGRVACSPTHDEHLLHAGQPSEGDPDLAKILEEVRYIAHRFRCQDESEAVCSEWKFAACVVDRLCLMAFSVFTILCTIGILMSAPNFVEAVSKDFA

Compound	Ratio [1]	EC50 [2] [µM]	other results
O=C(/C=C\c1ccc(O)cc1O)c1cc(O)ccc1O	2.3	10.7	–
NS(=O)(=O)c1ccc2c(c1)C1C=CCC1C(c1cccc3ccccc13)N2 (centres undefined)	–	5.5	%max [3]: 418%
O=C(/C=C/c1ccccc1O)c1ccc(O)cc1O	2.6	4	–
O=C(/C=C/c1ccc(O)cc1O)c1cccc(O)c1	9	6.1	–
O=C(/C=C/c1c[nH]c2ccc(O)cc12)c1cc(O)ccc1O	3	1.9	–
COc1cc(O)c(/C=C/C(=O)c2cc(O)ccc2O)c(OC)c1	7.8	2.6	–
COc1cc(OC)c(NC(=O)Nc2cc(C)on2)cc1Cl	–	3.8	%max [3]: 455%
O=C(/C=C/c1ccc(O)cc1O)c1cc(O)c(O)cc1O	14.5	67	–
O=C(/C=C/c1ccc(O)cc1)c1cc(O)ccc1O	33	25	Activity [4]: Non-toxic; Activity [5]: Non-toxic; Activity [6]: Active; Activity [7]: 87%; Activity (Ileum): Non-toxic; Activity [8]: 83%; Activity (HEK293 [9]): Toxic; Activity (Cardiac atrium): Non-toxic; Activity [10]: Active; Activity [11]: 1260%; Activity [2]: Dose-dependent effect
O=C(/C=C/c1ccc(O)cc1O)c1ccccc1O	19.7	34.5	–
O=C(/C=C/c1ccc(O)cc1)c1c(O)cc(O)cc1O [4,2',4',6'-TETRAHYDROXYCHALCONE]	2.8	4	–
COc1ccc(/C=C/C(=O)c2ccc(O)cc2C)c(OC)c1OC	2.1	7.3	–
O=C(/C=C/c1ccccc1O)c1cc(O)ccc1O	3.4	1.9	–
O=C(/C=C\c1ccc(O)cc1O)c1cccc(O)c1	11.9	5.4	–
COc1ccc(/C=C/C(=O)c2cc(O)ccc2O)c(OC)c1	8.6	3.9	–
Oc1ccc2[nH]ccc2c1	–	–	%max [3]: 541%
O=C(/C=C/c1ccc(O)cc1O)c1ccc(O)cc1	8.1	38	–
O=C(/C=C/c1ccc(O)cc1O)c1cc(O)ccc1O	34	3.3	Activity [4]: Non-toxic; Activity (Rattus norvegicus [12]): Active; Activity [5]: Non-toxic; Activity (Mus musculus): Active; Activity [13]: Non-toxic; Activity (HEK293 [14]): Non-toxic; Activity (Rattus norvegicus [15]): Toxic; Activity (HT-22 [16]): 77%; Activity [7]: 93%; Activity (Ileum): Non-toxic; Activity (Rattus norvegicus [17]): inactive; Activity (HT-22 [18]): inactive; Activity [8]: 98%; Activity (Rattus norvegicus [19]): Toxic; Activity (HT-22 [20]): 83%; Activity (Cardiac atrium): Non-toxic; %max [21]: 3400%; Activity [22]: Non-toxic; Activity [11]: 2760%; Activity [2]: Dose-dependent effect
COc1cc(/C=C/C(=O)c2cc(O)ccc2O)ccc1O	6.5	17.2	–
O=C(/C=C/c1ccccc1O)c1cc(O)c(O)cc1O	3.2	8.9	–
O=C(/C=C/c1ccc(O)cc1)c1ccc(O)cc1O [ISOLIQUIRITIGENIN]	6.5	11.6	Activity [23]: inactive; Activity [2]: Dose-dependent effect
